The target in this assay is Scavenger receptor class B member 1 (Mus musculus) (UniProt Q61009). Kind of assay: inhibitors of SR-BI-mediated DiI-HDL uptake, dose response, ldlA[mSR-BI] CHO cells, fluorescence, dry powder, set 6 (AID 588828). Particulars: 3 h; for activity change, negative = inhibition: at 35 µM (top of the series). In outline:
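System: CHO ldlA cells overexpressing mSR-BI scavenger receptor. Reagent: DiI-HDL, 10 µg/mL. Dosing: compound concentration series. Times: overnight cell attachment, then 3 h compound and DiI-HDL exposure at 37 °C. Signal: fluorescence, bottom read, excitation 550 nm, emission 595 nm.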

This is an account of results in PubChem BioAssay AID588828 (Broad Institute, 2011).

Each structure is given as a SMILES string. Activity calls are given as the source filed them.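 Rule for the calls: active = compounds cutting labeled HDL uptake fluorescence whose fitted AC50 is within ten times their top tested dose; inconclusive = flat fit with 30 to 70% inhibition, or poor fit; inactive = the rest.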

Scavenger receptor class B member 1 (Mus musculus), sequence (Q61009 whole entry, looked up): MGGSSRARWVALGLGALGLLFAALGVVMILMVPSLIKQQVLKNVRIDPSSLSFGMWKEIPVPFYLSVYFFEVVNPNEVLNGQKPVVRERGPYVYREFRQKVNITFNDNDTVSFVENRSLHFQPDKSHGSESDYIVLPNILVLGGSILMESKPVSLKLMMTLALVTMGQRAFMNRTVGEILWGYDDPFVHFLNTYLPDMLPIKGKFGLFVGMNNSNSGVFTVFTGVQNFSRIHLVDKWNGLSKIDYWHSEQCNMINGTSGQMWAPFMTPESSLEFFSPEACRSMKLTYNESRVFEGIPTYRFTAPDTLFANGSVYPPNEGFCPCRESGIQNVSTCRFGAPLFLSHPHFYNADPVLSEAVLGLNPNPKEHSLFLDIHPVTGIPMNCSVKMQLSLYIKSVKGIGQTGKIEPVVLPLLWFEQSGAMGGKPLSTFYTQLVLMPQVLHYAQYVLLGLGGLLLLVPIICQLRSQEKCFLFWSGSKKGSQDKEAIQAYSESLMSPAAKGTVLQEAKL

As a reminder, the AC50 is the midpoint of the concentration-response curve, whichever way the signal moves. Regarding `C[C@H](C(=O)NC1CCCC1)N(C(=O)Cn1nnc(-c2ccc3c(c2)OCO3)n1)C1CCCCC1`, the AC50 is 0.00122 µM.
Take `CC(C)(Sc1cc(C(C)(C)C)c(O)c(C(C)(C)C)c1)Sc1cc(C(C)(C)C)c(O)c(C(C)(C)C)c1`: the “activity change, negative = inhibition” value was “inactive”.
Consider `COc1ccc(-c2cc(CC(=O)N(C3CCCCC3)C(C)C(=O)NC3CCCC3)no2)cc1OC` (stereo unspecified), for which the AC50 is 0.00319 µM.
For `CC(=O)N1CCc2cc(-c3nc(NC(=O)c4cccc(OC(F)(F)F)c4)sc3C)ccc21`, the AC50 was 0.614 µM.
Consider `CCCCCCC1CCC/C1=N\NC(N)=S` (stereo unspecified), for which the AC50 is 0.0187 µM.
Regarding `Cc1ccc2oc(-c3cccc(NC(=O)c4cc(-n5cnnc5)ccc4Cl)c3)nc2c1`, the AC50 was 0.568 µM.
As for `COc1cc(OC)cc(C(=O)Nc2nc(-c3ccc4c(c3)CCN4C(=O)OC(C)(C)C)cs2)c1`, the AC50 was 0.00689 µM.
For `COc1cc(OC)cc(C(=O)Nc2nc(-c3ccc4c(c3)CCN4C(=O)CN(C)C)cs2)c1`, the half-maximal activity concentration (AC50) was 0.0063 µM.
In the case of `CCC(=O)N1CCc2cc(-c3csc(NC(=O)c4cccc(OC)c4)n3)ccc21`, the AC50 is 0.0926 µM.
Consider `COc1c(NC(=O)C(=O)c2ccc(OCCN3CCOCC3)c3ccccc23)cc(C(C)(C)C)cc1NS(C)(=O)=O`, for which the “activity change, negative = inhibition” value was “inactive”.
For `C[C@@H]1CN([C@@H](C)CO)C(=O)Cc2cc(NC(=O)Nc3ccc(C(F)(F)F)cc3)ccc2O[C@@H]1CN(C)S(=O)(=O)c1ccc(Cl)cc1`, the AC50 was > 22 µM (inactive).
Same read-out and setting: the value for `C[C@@H]1CN([C@H](C)CO)C(=O)c2cc(NC(=O)Cc3cn(C)c4ccccc34)ccc2O[C@H]1CN(C)S(=O)(=O)c1ccc(Cl)cc1` was 0.0438 µM; that for `COCC(=O)N1CCc2cc(-c3csc(NC(=O)c4cc(OC)cc(OC)c4)n3)ccc21` was 0.00366 µM.
With `CCNC(=O)N1CCc2cc(-c3csc(NC(=O)c4cc(OC)cc(OC)c4)n3)ccc21`, the AC50 was 0.000927 µM.
As to `CCC(=O)N1CC(C)(C)c2cc(-c3csc(NC(=O)c4cc(OC)cc(OC)c4)n3)ccc21`, the AC50 was 0.0142 µM.
Take `CCC(=O)N1CCc2cc(-c3csc(NC(=O)c4ccc(F)c(OC)c4)n3)ccc21`: the AC50 was 0.287 µM.
